How the values were obtained:
Vero [1] = experiment: Cytotoxicity against african green monkey Vero E6 cells by MTS assay; assay type: cell-based; conditions: chlorocebus sabaeus
Summary of the method: (§1)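 CC50 measured in the uninfected host cells used in each CPE assay. Compound cytotoxicity is read out by MTS dye reduction.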

West Nile virus = experiment: Antiviral activity against West nile virus NY99 infected in african green monkey Vero cells assessed as inhibition of virus induced cytopathic effect after 24 hrs by MTS assay; assay type: functional, organism-based; conditions: NY-99, Vero
dengue virus type 2 = experiment: Antiviral activity against Dengue virus type 2 New Guinea C infected in african green monkey Vero E6 cells assessed as inhibition of virus induced cytopathic effect after 24 hrs by MTS assay; assay type: functional, organism-based
MRC5 = experiment: Cytotoxicity against human MRC5 cells by MTS assay; assay type: cell-based; summary of the method: as §1
Influenza A virus = experiment: Antiviral activity against Influenza A virus H3N2 infected in MDCK cells assessed as inhibition of virus induced cytopathic effect after 24 hrs by MTS assay; assay type: functional, organism-based
MDCK = experiment: Cytotoxicity against dog MDCK cells by MTS assay; assay type: cell-based, Canis lupus familiaris; summary of the method: as §1
[2] = (§2) Cytotoxicity against human HuH7 cells by MTS assay; assay type: cell-based, Huh-7; conditions: HuH7 cells
[3] = Antiviral activity against Coxsackievirus A7 infected in human MRC5 cells assessed as inhibition of virus induced cytopathic effect after 24 hrs by MTS assay; assay type: functional, cell-based; conditions: Enterovirus A, MRC5, 24 h
Summary of the method: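 Cytoprotection (CPE) assay in MRC-5 cells infected with Coxsackie A strain A7 or A21. MTS dye reduction read out both protection from virus-induced CPE and compound cytotoxicity, giving EC50 and CC50.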

Vero [4] = experiment: Cytotoxicity against african green monkey Vero cells by MTS assay; assay type: cell-based; conditions: chlorocebus sabaeus; summary of the method: as §1
SARS-CoV = experiment: Antiviral activity against SARS coronavirus Toronto-2 infected in african green monkey Vero cells assessed as inhibition of virus induced cytopathic effect after 24 hrs by MTS assay; assay type: functional, organism-based; conditions: Severe acute respiratory syndrome-related coronavirus, Toronto-2, Vero
Human respirovirus 3 = experiment: Antiviral activity against Parainfluenza 3 C 243 infected in african green monkey Vero cells assessed as inhibition of virus induced cytopathic effect after 24 hrs by MTS assay; assay type: functional, organism-based; conditions: Human respirovirus 3, C 243, Vero
Coxsackievirus A21 = experiment: Antiviral activity against Coxsackievirus A21 infected in human MRC5 cells assessed as inhibition of virus induced cytopathic effect after 24 hrs by MTS assay; assay type: functional, organism-based; conditions: Enterovirus C, MRC5, 24 h
Summary of the method: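 EC50 taken from a cytoprotection (CPE) assay. Protection of virus-infected host cells is read out by MTS dye reduction. The Coxsackie A assay uses MRC-5 cells with strain A7 or A21.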

Hepatitis C virus [5] = experiment: Antiviral activity against Hepatitis C virus genotype 1b infected in human HuH7 cells assessed as inhibition of virus induced cytopathic effect after 24 hrs by MTS assay; assay type: functional, organism-based, Hepacivirus hominis; conditions: Huh-7, 24 h
Hepatitis C virus [6] = experiment: Inhibition of Hepatitis C virus genotype 1b NS5B RNA-dependent RNA polymerase using [33P]ATP after 90 mins by phosphoimaging; design: species or system Hepatitis C virus subtype 1b; conditions: 1.5 h
Summary of the method: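 Uses recombinant GT1b NS5B in 50 mM Tris–HCl pH 7.5 with 10 mM KCl, 1 mM DTT, 5 mM MgCl2, 0.2 unit/μL RNAsin and 0.01% BSA (final concentrations). 75 nM enzyme is pre-incubated with 4 ng/μL (50 nM) heteropolymer sshRNA template for 5 min at rt. Inhibitor is then added and incubated 5 min at RT.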

Huh-7 = experiment: as §2; assay type: cell-based; conditions: huh-7
[7] = Selectivity ratio of CC50 for human HuH7 cells to EC50 for Hepatitis C virus genotype 1b; assay type: ADME, cell-based, Huh-7; conditions: read-out: Ratio CC50/EC50
Summary of the method: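 Anti-HCV EC50 was measured in a subgenomic HCV replicon cell assay, and CC50 was measured in the host cells of the same assay. The selectivity index was calculated as CC50/EC50.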

Yellow fever virus = experiment: Antiviral activity against Yellow fever virus 17D infected in human HeLa cells assessed as inhibition of virus induced cytopathic effect after 24 hrs by MTS assay; assay type: functional, cell-based
HeLa = experiment: Cytotoxicity against human HeLa cells by MTS assay; assay type: cell-based; summary of the method: as §1

Q: For `C[C@@]1(c2ccc3c(N)ncnn23)O[C@H](CO)[C@@H](O)[C@H]1O`, which CC50 (Vero [1]) is on record?
A: > 30 µM

Q: What about the EC50 (West Nile virus) of the same molecule?
A: > 30 µM

Q: And the EC50 (dengue virus type 2)?
A: > 30 µM

Q: What about the CC50 (MRC5) of the same molecule?
A: > 30 µM

Q: And the EC50 (Influenza A virus)?
A: > 30 µM

Q: What about the CC50 (MDCK) of the same molecule?
A: > 30 µM

Q: And the CC50 [2]?
A: > 45 µM

Q: And the EC50 [3]?
A: > 30 µM

Q: What about the CC50 (Vero [4]) of the same molecule?
A: > 30 µM

Q: And the EC50 (SARS-CoV)?
A: > 30 µM

Q: What about the EC50 (Human respirovirus 3) of the same molecule?
A: 5.23 µM

Q: And the EC50 (Coxsackievirus A21)?
A: > 30 µM

Q: What does the source list for `C=C[C@@]1(c2ccc3c(N)ncnn23)O[C@H](CO)[C@@H](O)[C@H]1O`?
A: CC50 (Vero [1]): > 30 µM; EC50 (West Nile virus): > 30 µM; EC50 (dengue virus type 2): > 30 µM; CC50 (MRC5): > 30 µM; EC50 (Influenza A virus): > 30 µM; CC50 (MDCK): > 30 µM; CC50 [2]: > 89 µM; EC50 [3]: > 30 µM; CC50 (Vero [4]): > 30 µM; EC50 (Hepatitis C virus [5]): > 89 µM; EC50 (SARS-CoV): 14 µM; EC50 (Human respirovirus 3): > 30 µM; EC50 (Coxsackievirus A21): > 30 µM

Q: Which CC50 (Vero [1]) does the source give for `C#C[C@@]1(c2ccc3c(N)ncnn23)O[C@H](CO)[C@@H](O)[C@H]1O` here?
A: > 30 µM

Q: What about the EC50 (West Nile virus) of the same molecule?
A: > 30 µM

Q: What about the EC50 (dengue virus type 2) of the same molecule?
A: > 30 µM

Q: And the CC50 (MRC5)?
A: > 30 µM

Q: And the EC50 (Influenza A virus)?
A: > 30 µM

Q: And the CC50 (MDCK)?
A: > 30 µM

Q: What about the CC50 [2] of the same molecule?
A: > 89 µM

Q: And the EC50 [3]?
A: > 30 µM

Q: And the CC50 (Vero [4])?
A: > 30 µM

Q: And the EC50 (Hepatitis C virus [5])?
A: > 89 µM

Q: What about the EC50 (SARS-CoV) of the same molecule?
A: > 30 µM

Q: And the EC50 (Human respirovirus 3)?
A: > 30 µM

Q: And the EC50 (Coxsackievirus A21)?
A: > 30 µM

Q: With `C[C@@]1(c2ccc3c(N)ncnn23)O[C@H](COP(=O)(O)OP(=O)(O)OP(=O)(O)O)[C@@H](O)[C@H]1O` as the molecule, how does the IC50 (Hepatitis C virus [6]) read?
A: 20 µM

Q: For `C=C[C@@]1(c2ccc3c(N)ncnn23)O[C@H](COP(=O)(O)OP(=O)(O)OP(=O)(O)O)[C@@H](O)[C@H]1O`, which IC50 (Hepatitis C virus [6]) is on record?
A: 178 µM

Q: Which IC50 (Hepatitis C virus [6]) does the source give for `C#C[C@@]1(c2ccc3c(N)ncnn23)O[C@H](COP(=O)(O)OP(=O)(O)OP(=O)(O)O)[C@@H](O)[C@H]1O` here?
A: 232 µM

Q: For `CC(C)(C)C(=O)SCCOP(=O)(OCCSC(=O)C(C)(C)C)OC[C@H]1O[C@@](C#N)(c2ccc3c(N)ncnn23)[C@H](O)[C@@H]1O`, which CC50 (Huh-7) is on record?
A: 3.2 µM

Q: What about the EC50 (Hepatitis C virus [5]) of the same molecule?
A: 0.085 µM

Q: What about the selectivity ratio [7] of the same molecule?
A: 40

Q: Which CC50 (Huh-7) does the source give for `CC(C)(C)C(=O)SCCOP(=O)(OCCSC(=O)C(C)(C)C)OC[C@H]1O[C@@](C)(c2ccc3c(N)ncnn23)[C@H](O)[C@@H]1O` here?
A: 0.73 µM

Q: What about the EC50 (Hepatitis C virus [5]) of the same molecule?
A: 0.078 µM

Q: What about the selectivity ratio [7] of the same molecule?
A: < 10

Q: With `C=C[C@@]1(c2ccc3c(N)ncnn23)O[C@H](COP(=O)(OCCSC(=O)C(C)(C)C)OCCSC(=O)C(C)(C)C)[C@@H](O)[C@H]1O` as the molecule, how does the CC50 (Huh-7) read?
A: 12 µM

Q: What about the EC50 (Hepatitis C virus [5]) of the same molecule?
A: 3.43 µM

Q: What about the selectivity ratio [7] of the same molecule?
A: < 10

Q: With `C#C[C@@]1(c2ccc3c(N)ncnn23)O[C@H](COP(=O)(OCCSC(=O)C(C)(C)C)OCCSC(=O)C(C)(C)C)[C@@H](O)[C@H]1O` as the molecule, how does the CC50 (Huh-7) read?
A: 26 µM

Q: What about the EC50 (Hepatitis C virus [5]) of the same molecule?
A: 6.01 µM

Q: And the selectivity ratio [7]?
A: < 10

Q: With `N#C[C@@]1(c2ccc3c(N)ncnn23)O[C@H](CO)[C@@H](O)[C@H]1O` [GS-441524] as the molecule, how does the CC50 (Vero [1]) read?
A: > 30 µM

Q: What about the EC50 (West Nile virus) of the same molecule?
A: > 30 µM

Q: What about the EC50 (dengue virus type 2) of the same molecule?
A: 9.46 µM

Q: And the CC50 (MRC5)?
A: > 30 µM

Q: And the EC50 (Yellow fever virus)?
A: 11 µM

Q: And the EC50 (Influenza A virus)?
A: 27.9 µM

Q: What about the CC50 (MDCK) of the same molecule?
A: > 30 µM

Q: And the CC50 [2]?
A: > 89 µM

Q: What about the EC50 [3] of the same molecule?
A: > 30 µM

Q: What about the CC50 (HeLa) of the same molecule?
A: > 30 µM

Q: What about the CC50 (Vero [4]) of the same molecule?
A: > 30 µM

Q: And the EC50 (SARS-CoV)?
A: 2.24 µM

Q: And the EC50 (Human respirovirus 3)?
A: 1.71 µM

Q: And the EC50 (Coxsackievirus A21)?
A: > 30 µM

Q: With `N#C[C@@]1(c2ccc3c(N)ncnn23)O[C@H](COP(=O)(O)OP(=O)(O)OP(=O)(O)O)[C@@H](O)[C@H]1O` [RDV-TP] as the molecule, how does the IC50 (Hepatitis C virus [6]) read?
A: 5.6 µM
